# Test results taken from ChEMBL document CHEMBL1122209, “Synthesis of N-[[(substituted-phenyl)carbonyl]amino]-1,2,3,6-tetrahydropyridines with analgesic and hyperglycemic activity” (J Med Chem, 1982).
# Columns and labels:
# Rattus norvegicus [1] = assay: Percentage change in blood glucose concentration in male Wistar rats after 2 hr post treatment at a dose of 100 mg/Kg po; Hypoglycemic; assay type: functional
# In short: (§1)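 Groups of four male Wistar rats (230-260 g), fasted overnight. Test agent was suspended in 1% tragacanth in distilled water and given orally. Tail capillary blood was drawn at 0, 2 and 4 h. Serum glucose was determined spectrophotometrically from enzymatically produced NADH₂ (Barthelma-Czok procedure). Results are the mean of four animals; a positive value means hyperglycemic, a negative value hypoglycemic.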
# Rattus norvegicus [2] = assay: Percentage change in blood glucose concentration in male Wistar rats after 4 hr post treatment at a dose of 100 mg/Kg po; Hypoglycemic; assay type: functional; in short: as §1
# Rattus norvegicus [3] = assay: Percentage change in blood glucose concentration in male Wistar rats after 2 hr post treatment at a dose of 30 mg/Kg po; Hyperglycemic; assay type: functional; in short: as §1
# Rattus norvegicus [4] = assay: Percentage change in blood glucose concentration in male Wistar rats after 4 hr post treatment at a dose of 30 mg/Kg po; Hyperglycemic; assay type: functional; in short: as §1
# Mus musculus [5] = assay: Analgesic activity was measured by phenylquinone writhing test in male Swiss albino mice at a dose of 0.004 mg/Kg, sc; assay type: functional
# In short: (§2)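 Groups of five male Swiss albino mice (18-22 g). Test agent was suspended in physiological saline with Tween 80 by ultrasonic mixing and given sc. After 30 min, 0.03% phenyl-p-benzoquinone was given ip at 0.1 mL/10 g body weight. Total writhes were counted and compared with a vehicle-treated control group: % change = 100 − (treated writhes/control writhes × 100).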
# Rattus norvegicus [6] = assay: Percentage change in blood glucose concentration in male Wistar rats after 4 hr post treatment at a dose of 100 mg/Kg po.; assay type: functional; in short: as §1
# Rattus norvegicus [7] = assay: Percentage change in blood glucose concentration in male Wistar rats after 2 hr post treatment at a dose of 100 mg/Kg po.; assay type: functional; in short: as §1
# Rattus norvegicus [8] = assay: Antiinflammatory activity was measured by carrageenan-induced paw edema test in female Sprague-Dawley rats at dose of 12 mg/Kg sc after 3h
# Rattus norvegicus [9] = assay: Antiinflammatory activity was measured by carrageenan-induced paw edema test in female Sprague-Dawley rats at dose of 12 mg/Kg sc after 5 hr
# Mus musculus [10] = assay: Analgesic activity was measured by phenylquinone writhing test in male Swiss albino mice at a dose of 50 mg/Kg, sc.; assay type: functional; in short: as §2
# Rattus norvegicus [11] = assay: Percentage change in blood glucose concentration in male Wistar rats after 2 hr post treatment at a dose of 100 mg/Kg po; Hyperglycemic; assay type: functional; in short: as §1
# Mus musculus [12] = assay: Analgesic activity was measured by phenylquinone writhing test in male Swiss albino mice at a dose of 0.004 mg/Kg, sc.; assay type: functional; in short: as §2
# Rattus norvegicus [13] = assay: Percentage change in blood glucose concentration in male Wistar rats after 4 hr post treatment at a dose of 100 mg/Kg po; Hyperglycemic; assay type: functional; in short: as §1
# Mus musculus [14] = assay: Analgesic activity was measured by phenylquinone writhing test in male Swiss albino mice at a dose of 3.1 mg/Kg, sc.; details: read-out: Inhibition
# Mus musculus [15] = assay: Analgesic activity was measured by phenylquinone writhing test in male Swiss albino mice at a dose of 0.038 mg/Kg, sc.; details: read-out: Inhibition
SMILES,inhibition in vivo at 0.004 mg/kg (Mus musculus [5]),Change (Rattus norvegicus [6]),Change (Rattus norvegicus [7]),other results
CCCNC(=O)NS(=O)(=O)c1ccc(Cl)cc1 [CHLORPROPAMIDE],,,,Change (Rattus norvegicus [1]): -42%; Change (Rattus norvegicus [2]): -38%
Cc1cccc(C(=O)NN2CC=CCC2)c1,56%,108.5%,117.2%,Change (Rattus norvegicus [3]): 50%; Change (Rattus norvegicus [4]): 50%
CCC(=O)O[C@](Cc1ccccc1)(c1ccccc1)[C@H](C)CN(C)C [PROPOXYPHENE],50%,,,
COc1cccc(C(=O)NN2CC=CCC2)c1,68.8%,72.8%,113.3%,
O=C(NN1CC=CCC1)c1ccccc1,73.6%,50%,78%,
O=C(NN1CC=CCC1)c1ccc(Cl)cc1Cl,57.2%,1.3%,,Change (Rattus norvegicus [1]): -6.5%
Cc1ccccc1C(=O)NN1CC=CCC1,72%,,,Change (Rattus norvegicus [1]): -2.8%; Change (Rattus norvegicus [2]): -6.3%
O=C(NN1CC=CCC1)c1ccc(Cl)cc1,61.6%,26%,109%,
O=C(NN1CC=CCC1)c1cccc(C(F)(F)F)c1,54.4%,102%,114.8%,
O=C(NN1CC=CCC1)c1ccccc1C(F)(F)F,64%,19.6%,1.2%,
O=C(NN1CC=CCC1)c1cccc(F)c1,65.6%,137.8%,167.3%,
Cc1ccc(C(=O)NN2CC=CCC2)cc1,48%,41%,73%,
COc1ccc2c(c1)c(CC(=O)O)c(C)n2C(=O)c1ccc(Cl)cc1 [INDOMETHACIN],,,,inhibition in vivo at 12 mg/kg (Rattus norvegicus [8]): 17%; inhibition in vivo at 12 mg/kg (Rattus norvegicus [9]): 83%
O=C(NN1CC=CCC1)c1ccc(Cl)c(Cl)c1,48.8%,59%,50%,
COc1ccc(C(=O)NN2CC=CCC2)cc1,57.6%,26%,69%,
O=C(NN1CC=CCC1)c1cc(Cl)cc(Cl)c1,69.6%,18.5%,3.8%,
CC(C)(C)c1ccc(C(=O)NN2CC=CCC2)cc1,48.8%,4.7%,1.8%,
CC(=O)Oc1ccccc1C(=O)O [ASPIRIN],,,,inhibition in vivo at 50 mg/kg (Mus musculus [10]): 50%
Cc1ccc(C(=O)NN2CC=CCC2)cc1C,60.8%,62.8%,92.3%,
O=C(NN1CC=CCC1)c1ccccc1Cl,52%,21.4%,16.9%,
O=C(NN1CC=CCC1)c1ccc(F)cc1,55.2%,154%,124%,
O=C(NN1CC=CCC1)c1ccc([N+](=O)[O-])cc1,,,,Change (Rattus norvegicus [11]): 92.6%; inhibition in vivo at 0.004 mg/kg (Mus musculus [12]): 51%; Change (Rattus norvegicus [13]): 140.6%
O=C(NN1CC=CCC1)c1ccc(C(F)(F)F)cc1,46.4%,37.3%,43.3%,
COc1ccccc1C(=O)NN1CC=CCC1,69.6%,6.3%,5.8%,
O=C(NN1CC=CCC1)c1ccccc1F,64.8%,127%,213%,Change (Rattus norvegicus [3]): 50%
CN1CC[C@]23c4c5ccc(O)c4O[C@H]2[C@@H](O)C=C[C@H]3[C@H]1C5,,,,inhibition in vivo at 3.1 mg/kg (Mus musculus [14]): 50%; inhibition in vivo at 0.038 mg/kg (Mus musculus [15]): 50%
